Laboratory results published in the RNAGym collection of RNA variant scans (doi:10.1101/gad.245936.114).
Fewer inactive variants are shown than the library holds.

B1: tRNA (parent)
chain: CUCUCGGUAGCCAAGUUGGUUUAAGGCGCAAGACUUUAAUUUAUCACUACGAAAUCUUGAGAUCGGGCGUUCGACUCGCCCCCGGGAGAUUUUUUCCUCGAGCAA

Variants of: B1
Assay: nonsense suppression (GFP-seq) (ratio to wild type); higher = more function; SUP4oc tRNA, yeast GFP reporter sort-seq
Method in brief: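 Yeast carrying genome-integrated SUP4oc tRNA variants from a library with ~3% random mutations were grown in raffinose/galactose medium with 80 mg/L adenine. Each strain also carried a galactose-driven GFP ochre reporter and RFP. Cells were sorted into GFP/RFP bins, and each bin was Illumina-sequenced (phred ≥30). Nonsense suppression (GFPSEQ) is the bin median GFP/RFP, weighted by each variant's estimated cell share per bin, relative to wild-type SUP4oc; variants needed ≥100 reads and ≥30 cells.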
Variant U17G C75U A87G has a nonsense suppression of 0.77. In the case of U17A A54G G85U, the nonsense suppression is reported as ≤ 0.026. With U17A C34U A74U the nonsense suppression was ≤ 0.026. U16G G78C gave a nonsense suppression of 0.113. With G19C U63C C83A the nonsense suppression was 0.789. Variant U20G has a nonsense suppression of 0.989. Variant U20C has a nonsense suppression of 0.848. In the case of U20A, the nonsense suppression is reported as 1.18. For G19C U21C G66C G84A G86A, the nonsense suppression was ≤ 0.026. In the case of G19C C27G A30U U55C, the nonsense suppression is reported as ≤ 0.026. In the case of G18U G19A, the nonsense suppression is reported as ≤ 0.026. For U20A A87G, the nonsense suppression was 0.226. Variant U20G A60U has a nonsense suppression of 1.12. Work on U20G A60G yielded a nonsense suppression of 0.477. Work on U20A C75G yielded a nonsense suppression of 0.473. For G18A U21G C34U, the nonsense suppression was ≤ 0.026. In the case of U21A, the nonsense suppression is reported as 1.02. U20A U22C showed a nonsense suppression of 1.11. For U20C A31C C79A G85C, the nonsense suppression was ≤ 0.026. In the case of G18C G61A, the nonsense suppression is reported as ≤ 0.026. With U21A C34G C82U A89U the nonsense suppression was ≤ 0.026. With G18C A89G the nonsense suppression was ≤ 0.026. With U20C A24C the nonsense suppression was 0.249. For U17C C29A G65A C72U C77U, the nonsense suppression was ≤ 0.026. For G18C A33G C80G, the nonsense suppression was ≤ 0.026. Work on U17A A60C yielded a nonsense suppression of 0.19. For G18A G25U C27U G67C, the nonsense suppression was ≤ 0.026. With G19A C64G C68U C82A the nonsense suppression was ≤ 0.026. With U17A U70G the nonsense suppression was ≤ 0.026. In the case of U21A C83G G88U, the nonsense suppression is reported as ≤ 0.026. For G19U A23U C34A U63G, the nonsense suppression was ≤ 0.026. In the case of U17A G18U, the nonsense suppression is reported as ≤ 0.026. In the case of U20G C79G A87G, the nonsense suppression is reported as ≤ 0.026. For U17C U35G G61C U76C, the nonsense suppression was ≤ 0.026. U20G G28A C82U showed a nonsense suppression of 0.239. In the case of G18U C82U G86C, the nonsense suppression is reported as ≤ 0.026. In the case of G19U A24G A87G, the nonsense suppression is reported as ≤ 0.026. In the case of U20A U57A, the nonsense suppression is reported as ≤ 0.026. Variant U20G G61A has a nonsense suppression of 0.635. In the case of U20G G61U, the nonsense suppression is reported as 0.874. In the case of U20G G61C, the nonsense suppression is reported as 0.615. In the case of U17C G28U A30C, the nonsense suppression is reported as ≤ 0.026. With U20G C29U the nonsense suppression was 1.12. In the case of U20A U71A, the nonsense suppression is reported as ≤ 0.026. In the case of G19C U22C C68U, the nonsense suppression is reported as ≤ 0.026. Work on G19U G28A yielded a nonsense suppression of 0.0287. For U20G U21G, the nonsense suppression was 0.75. U20G U21A showed a nonsense suppression of 1.18. U20G U21C gave a nonsense suppression of 0.761. Variant U21A A54U has a nonsense suppression of 0.737. In the case of G18U A33U C82U A89C, the nonsense suppression is reported as ≤ 0.026. For U16G U17A G19A C27A, the nonsense suppression was ≤ 0.026. For G19A C34A G59A G73U C82U, the nonsense suppression was ≤ 0.026. For U17A U20G G32A G61A C80U, the nonsense suppression was ≤ 0.026. In the case of U20A A54U U76C, the nonsense suppression is reported as 0.24. With U17C G28A G61C the nonsense suppression was 0.716. For U17A U22G, the nonsense suppression was 1.03. U17G U63C showed a nonsense suppression of 0.799. For U16G U21G, the nonsense suppression was 1.1. Work on U16G U21C yielded a nonsense suppression of 0.905. With U17A A23C C68G the nonsense suppression was ≤ 0.026. Variant U20G U63A has a nonsense suppression of 1.06. In the case of U20G U63G, the nonsense suppression is reported as 0.495. U20G A30U gave a nonsense suppression of 0.444. With G19C C56U U57C the nonsense suppression was ≤ 0.026. For U17A G28U A31C C80G G84C G86A, the nonsense suppression was ≤ 0.026. With G19U U55G the nonsense suppression was ≤ 0.026. With U17C U55C G59A G66C the nonsense suppression was ≤ 0.026. With G19U A54U C72G the nonsense suppression was ≤ 0.026. U16G U63A showed a nonsense suppression of 1.09. U20C U21A showed a nonsense suppression of 0.188. In the case of U20C U21C, the nonsense suppression is reported as 1.15. For U17A A23C U71C, the nonsense suppression was ≤ 0.026. In the case of U20C C83G G86A, the nonsense suppression is reported as ≤ 0.026. In the case of G19U A24G G78C A89C, the nonsense suppression is reported as ≤ 0.026. Work on U20C G78U yielded a nonsense suppression of 0.0456. U17G U55C gave a nonsense suppression of 0.0769. In the case of U20C C56G, the nonsense suppression is reported as ≤ 0.026. With U17C A60G the nonsense suppression was 0.411. Work on U17C A60C yielded a nonsense suppression of 0.196. With U17G G28C the nonsense suppression was 0.209. Work on U17G G28A yielded a nonsense suppression of 1.12. In the case of G18U G25U G67C, the nonsense suppression is reported as ≤ 0.026. Variant U17G A54U has a nonsense suppression of 1.16. With U17G A54C the nonsense suppression was 0.64. With U17C C72G the nonsense suppression was ≤ 0.026. For U16G G25C U55G, the nonsense suppression was ≤ 0.026. For U20A C75G G85U, the nonsense suppression was 0.154. Variant U20C A54G has a nonsense suppression of 0.052. Variant U20C A54U has a nonsense suppression of 0.62. U17G G67A gave a nonsense suppression of 0.0593. For U17C C29G, the nonsense suppression was ≤ 0.026. With G18A G25U G67C the nonsense suppression was ≤ 0.026. In the case of U20A U76C, the nonsense suppression is reported as 0.719. With U20A A23G U63C the nonsense suppression was ≤ 0.026. With U20C C29U the nonsense suppression was 0.0276. G18A A24C gave a nonsense suppression of 0.0483. For U17A A33C U76C C79A C80U, the nonsense suppression was ≤ 0.026. Work on U20C G28A yielded a nonsense suppression of 0.192. Variant U17A U21A has a nonsense suppression of 0.966. U17A G61A gave a nonsense suppression of 0.83. Work on U17A G61C yielded a nonsense suppression of 0.665. With U17G G19C U21A U57A G78U the nonsense suppression was ≤ 0.026. Variant U20C U76C has a nonsense suppression of 0.228. In the case of U17A A23U G84A, the nonsense suppression is reported as ≤ 0.026. With U20G U71G the nonsense suppression was ≤ 0.026. In the case of U17G A24C, the nonsense suppression is reported as 0.653. Variant U17G A24U has a nonsense suppression of 0.159. In the case of G19C A23C C56G G85U, the nonsense suppression is reported as ≤ 0.026. Work on G18U U55C yielded a nonsense suppression of 0.0402. For U20G G67A, the nonsense suppression was 0.0529. In the case of G19A A33U U71A, the nonsense suppression is reported as ≤ 0.026. With U20C U57C U58G G61C the nonsense suppression was ≤ 0.026. For U16G G85U, the nonsense suppression was 1.06. For U16G G85C, the nonsense suppression was 0.0285. In the case of U20C C27G, the nonsense suppression is reported as ≤ 0.026. For U20C G86A, the nonsense suppression was ≤ 0.026. For U20C G86C, the nonsense suppression was ≤ 0.026. Work on U17C U22C A60G yielded a nonsense suppression of 0.348. For U17A C79A, the nonsense suppression was ≤ 0.026. For U20C C64U, the nonsense suppression was 0.0503. With U17A G26U A89U the nonsense suppression was ≤ 0.026. For G18U U20G G65C G66C, the nonsense suppression was ≤ 0.026. Work on U17G G61C yielded a nonsense suppression of 0.371. U17G G61U showed a nonsense suppression of 0.832. In the case of U17A A30G, the nonsense suppression is reported as 0.369. U17G A30U gave a nonsense suppression of 0.0613. Work on U17G A30G yielded a nonsense suppression of 0.397. In the case of G18C A24C A33U, the nonsense suppression is reported as ≤ 0.026. For G18U G25A G78U, the nonsense suppression was ≤ 0.026. U20A U63A gave a nonsense suppression of 0.187. Variant U20A U63C has a nonsense suppression of 0.191. In the case of U20A U63G, the nonsense suppression is reported as 0.106. With U20G U55C A74G the nonsense suppression was ≤ 0.026. U17G C79U gave a nonsense suppression of 0.764. Variant U21A A24C has a nonsense suppression of 0.753. Variant U21A A24U has a nonsense suppression of 0.184. In the case of G19C U71C, the nonsense suppression is reported as ≤ 0.026. U20G A54U gave a nonsense suppression of 1.04. U20A A31G showed a nonsense suppression of 0.461. For G18U G59A, the nonsense suppression was ≤ 0.026. For U17G A33U U63C G65C, the nonsense suppression was ≤ 0.026. For U16G G28U U35G G59A G85A, the nonsense suppression was ≤ 0.026. For U17C C75A G88A, the nonsense suppression was ≤ 0.026. For U17G C68A G69U, the nonsense suppression was ≤ 0.026. For U20A C34U G66U, the nonsense suppression was ≤ 0.026. U17G C64A showed a nonsense suppression of 0.0364. Work on G18A A87G yielded a nonsense suppression of 0.036. Work on U17G U22G yielded a nonsense suppression of 1.04. U20G C80U gave a nonsense suppression of 0.202. With U17C G73A the nonsense suppression was 0.899. For G19U C29A G59A, the nonsense suppression was ≤ 0.026. In the case of G18A A54U, the nonsense suppression is reported as ≤ 0.026. In the case of U20C A87G, the nonsense suppression is reported as 0.213. Work on U20C A87U yielded a nonsense suppression of 0.0273. For G19A A54G G67A, the nonsense suppression was ≤ 0.026. For G19A G26U C27G, the nonsense suppression was ≤ 0.026. Work on U17C G28C A54U yielded a nonsense suppression of 0.219. For G18A A30G, the nonsense suppression was 0.0263. G18A A30U showed a nonsense suppression of 0.0262. Work on U21A C75A yielded a nonsense suppression of 0.947. For U17A A87G, the nonsense suppression was 1.19. With U17C A62C the nonsense suppression was 0.734. With U20G G85C the nonsense suppression was 0.0271. U20G G85U gave a nonsense suppression of 0.81. With U16G U70A C82A the nonsense suppression was ≤ 0.026. With U17A A24G the nonsense suppression was 0.0262.
